Results taken from ChEMBL document CHEMBL3085726, “Tumor-targeting with novel non-benzoyl 6-substituted straight chain pyrrolo[2,3-d]pyrimidine antifolates via cellular uptake by folate receptor α and inhibition of de novo purine nucleotide biosynthesis” (J Med Chem, 2013).
Active and inactive are the calls of the source. No cut-off for these calls is given here.

Columns and labels:
[1] = Growth inhibition of Chinese hamster RT16 cells after 96 hrs by CellTiter-blue assay in presence of folic acid; type: functional, cell-based; conditions: Cricetulus griseus, RT16, 96 h
In short: (§1)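 RT16 cells were first kept 3 days in folate-free RPMI. Cells were exposed to a drug concentration range with or without 200 nM folic acid to block FR uptake. After 96 h, CellTiter-blue fluorescence was read.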

[2] = Growth inhibition of Chinese hamster MTXRII-OuaR2-4 cells after 96 hrs by CellTiter-blue assay; conditions: Cricetulus griseus
[3] = Growth inhibition of Chinese hamster PC43-10 cells after 96 hrs by CellTiter-blue assay; type: functional, cell-based; conditions: Cricetulus griseus, PC43-10, 96 h
[4] = Growth inhibition of Chinese hamster D4 cells after 96 hrs by CellTiter-blue assay in presence of folic acid; type: functional, cell-based; conditions: Cricetulus griseus, D4, 96 h
KB [5] = experiment: Growth inhibition of human KB cells expressing human RFC/FRalpha/PCFT after 96 hrs by CellTiter-blue assay; type: functional, cell-based
[6] = biological target: Folate receptor alpha (Homo sapiens) (UniProt P15328); experiment: Displacement of [3H]-folic acid from human folate receptor-alpha expressed in Chinese hamster RT16 cells after 15 mins; type: cell-based
Chain of Folate receptor alpha (Homo sapiens) (P15328 25-234 limits assumed): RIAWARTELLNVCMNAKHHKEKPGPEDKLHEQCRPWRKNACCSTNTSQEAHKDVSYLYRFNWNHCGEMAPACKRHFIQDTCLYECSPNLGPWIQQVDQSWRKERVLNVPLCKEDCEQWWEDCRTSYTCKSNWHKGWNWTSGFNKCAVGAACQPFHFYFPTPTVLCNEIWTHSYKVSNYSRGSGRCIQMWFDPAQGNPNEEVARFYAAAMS
In short: (§2)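 Cells (~1.6x10^6) rinsed with DPBS, then acidic buffer (10 mM sodium acetate, 150 mM NaCl, pH 3.5) to strip bound folate. Washed with ice-cold HEPES-buffered saline, pH 7.4. Incubated 15 min at 0°C with [3H]folic acid (50 nM, 0.5 Ci/mmol) plus a range of unlabeled ligand concentrations. Bound label normalized to protein (pmol/mg). […] Triplicate.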

R2 = experiment: Growth inhibition of Chinese hamster R2 cells expressing human PCFT4 after 96 hrs by CellTiter-blue assay; type: functional, cell-based, Cricetulus griseus; conditions: R2, 96 h
[7] = biological target: Folate receptor beta (Homo sapiens) (UniProt P14207); experiment: Displacement of [3H]-folic acid from human folate receptor-beta expressed in Chinese hamster D4 cells after 15 mins; type: cell-based; in short: as §2
Chain of Folate receptor beta (Homo sapiens) (P14207 17-230 limits assumed): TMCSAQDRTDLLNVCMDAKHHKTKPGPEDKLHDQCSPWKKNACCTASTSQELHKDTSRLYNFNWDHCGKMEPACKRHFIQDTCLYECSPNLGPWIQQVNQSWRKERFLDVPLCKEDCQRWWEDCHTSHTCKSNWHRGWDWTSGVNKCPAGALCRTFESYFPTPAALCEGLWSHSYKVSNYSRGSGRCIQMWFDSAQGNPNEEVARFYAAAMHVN

[8] = Growth inhibition of Chinese hamster RT16 cells after 96 hrs by CellTiter-blue assay; type: functional, cell-based; conditions: Cricetulus griseus, RT16, 96 h; in short: as §1
KB [9] = experiment: Growth inhibition of human KB cells expressing human RFC/FRalpha/PCFT after 96 hrs by CellTiter-blue assay in presence of folic acid; type: functional, cell-based
[10] = Growth inhibition of Chinese hamster R2(VC) cells after 96 hrs by CellTiter-blue assay; conditions: Cricetulus griseus
[11] = Growth inhibition of Chinese hamster D4 cells after 96 hrs by CellTiter-blue assay; type: functional, cell-based; conditions: Cricetulus griseus, D4, 96 h
[12] = biological target: Thymidylate synthase (Homo sapiens) (UniProt P04818); experiment: Inhibition of recombinant TS (unknown origin)
Chain of Thymidylate synthase (Homo sapiens) (P04818 2-313 limits assumed): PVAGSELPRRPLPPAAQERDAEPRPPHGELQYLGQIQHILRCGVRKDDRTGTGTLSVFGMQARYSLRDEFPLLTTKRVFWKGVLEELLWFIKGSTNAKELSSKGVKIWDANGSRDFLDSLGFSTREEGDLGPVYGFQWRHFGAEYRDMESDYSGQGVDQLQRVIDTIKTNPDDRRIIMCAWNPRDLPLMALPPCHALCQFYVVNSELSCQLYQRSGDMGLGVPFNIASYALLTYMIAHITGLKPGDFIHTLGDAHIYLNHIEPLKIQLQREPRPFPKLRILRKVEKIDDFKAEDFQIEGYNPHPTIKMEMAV

KB [13] = experiment: Growth inhibition of human KB cells by CellTiter Blue fluorescence dye-based assay in presence of thymidine; type: functional, cell-based
In short: (§3)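 KB cells in complete folate-free RPMI 1640 with 2 nM leucovorin were exposed to a drug concentration range. Co-additions were adenosine (60 μM), thymidine (10 μM), both together, or AICA (320 μM). Cell density was read by CellTiter Blue fluorescence and normalized to drug-free cells. Data are representative of triplicate experiments.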

[14] = biological target: T1, Trifunctional purine biosynthetic protein adenosine-3 (Homo sapiens, UniProt P22102); experiment: In situ inhibition of GRAFTase in human KB cells assessed as incorporation of [14C]-glycine into [14C]-formyl GAR preincubated for 30 mins followed by [14C]-glycine addition measured after 15 hrs
T1 sequence (P22102 whole entry): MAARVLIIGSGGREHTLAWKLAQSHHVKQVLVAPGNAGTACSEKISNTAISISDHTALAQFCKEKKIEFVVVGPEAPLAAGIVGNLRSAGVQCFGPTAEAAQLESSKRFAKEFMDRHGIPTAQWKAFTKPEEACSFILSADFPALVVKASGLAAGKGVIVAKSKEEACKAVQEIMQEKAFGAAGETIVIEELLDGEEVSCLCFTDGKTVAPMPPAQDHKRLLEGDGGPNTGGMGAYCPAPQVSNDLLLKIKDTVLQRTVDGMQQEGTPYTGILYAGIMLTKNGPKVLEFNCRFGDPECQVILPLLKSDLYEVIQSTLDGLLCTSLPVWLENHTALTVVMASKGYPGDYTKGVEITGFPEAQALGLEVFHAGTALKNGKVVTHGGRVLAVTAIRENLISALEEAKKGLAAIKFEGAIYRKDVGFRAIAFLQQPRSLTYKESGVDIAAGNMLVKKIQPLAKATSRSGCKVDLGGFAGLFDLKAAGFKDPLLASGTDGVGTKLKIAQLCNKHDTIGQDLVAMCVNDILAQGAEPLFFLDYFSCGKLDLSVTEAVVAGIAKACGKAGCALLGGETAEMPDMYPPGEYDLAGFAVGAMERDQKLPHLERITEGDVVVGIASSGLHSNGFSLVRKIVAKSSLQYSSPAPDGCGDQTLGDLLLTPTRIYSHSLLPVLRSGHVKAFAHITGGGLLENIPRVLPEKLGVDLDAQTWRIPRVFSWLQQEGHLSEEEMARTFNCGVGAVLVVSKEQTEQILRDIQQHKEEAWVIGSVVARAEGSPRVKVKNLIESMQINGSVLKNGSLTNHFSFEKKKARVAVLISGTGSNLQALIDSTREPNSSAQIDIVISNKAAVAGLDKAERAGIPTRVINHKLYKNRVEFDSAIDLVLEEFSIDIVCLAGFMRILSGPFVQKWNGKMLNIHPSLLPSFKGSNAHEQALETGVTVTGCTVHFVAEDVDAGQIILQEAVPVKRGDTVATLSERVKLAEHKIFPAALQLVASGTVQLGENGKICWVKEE

KB [15] = experiment: Growth inhibition of human KB cells by CellTiter Blue fluorescence dye-based assay in presence of adenosine and AICA; type: functional, cell-based; in short: as §3
[16] = biological target: T2, Dihydrofolate reductase (Homo sapiens) (UniProt P00374); experiment: Inhibition of recombinant DHFR (unknown origin)
T2 sequence (whole entry): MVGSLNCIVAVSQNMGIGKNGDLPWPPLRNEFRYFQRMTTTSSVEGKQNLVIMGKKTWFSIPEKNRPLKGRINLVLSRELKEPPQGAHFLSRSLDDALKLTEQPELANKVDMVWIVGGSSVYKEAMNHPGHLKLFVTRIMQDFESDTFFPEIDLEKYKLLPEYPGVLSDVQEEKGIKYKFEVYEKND

SMILES	IC50 [1] [nM]	IC50 [2] [nM]	IC50 [3] [nM]	IC50 [4] [nM]	IC50 (KB [5]) [nM]	inhibition [6]	IC50 (R2) [nM]	inhibition [7]	IC50 [8] [nM]	IC50 (KB [9]) [nM]	IC50 [10] [nM]	IC50 [11] [nM]	inhibition [12]	growth inhibition (GI) (KB [13])	IC50 [14] [nM]	growth inhibition (GI) (KB [15])	inhibition [16]
Nc1nc2[nH]c(CCCCCC(=O)N[C@@H](CCC(=O)O)C(=O)O)cc2c(=O)[nH]1	> 1000	> 1000	> 1000	> 1000	200	Active	> 1000	Active	> 1000	> 10000	> 1000	214	–	–	–	–	–
Cc1nc(=O)c2cc(CN(C)c3ccc(C(=O)N[C@@H](CCC(=O)O)C(=O)O)s3)ccc2[nH]1 [RALTITREXED]	–	–	–	–	–	–	–	–	–	–	> 1000	–	–	–	–	–	–
CN(Cc1cnc2nc(N)nc(N)c2n1)c1ccc(C(=O)N[C@@H](CCC(=O)O)C(=O)O)cc1 [METHOTREXATE]	–	–	–	–	–	–	–	–	–	–	> 1000	–	–	–	–	–	–
Nc1nc2[nH]c(CCCCCc3ccc(C(=O)N[C@@H](CCC(=O)O)C(=O)O)cc3)cc2c(=O)[nH]1	–	–	–	–	–	–	> 1000	–	–	–	> 1000	–	–	–	–	–	–
Nc1nc2[nH]c(CCCCCCC(=O)N[C@@H](CCC(=O)O)C(=O)O)cc2c(=O)[nH]1	> 1000	> 1000	> 1000	> 1000	7.9	Active	> 1000	Active	47.1	> 1000	> 1000	10.6	inactive	Active	2.89	inactive	inactive
C#CCC(Cc1cnc2nc(N)nc(N)c2n1)c1ccc(C(=O)N[C@@H](CCC(=O)O)C(=O)O)cc1 (mixture of isomers) [PRALATREXATE]	> 1000	819	0.69	–	0.47	–	57	–	168	1.94	> 1000	–	–	–	–	–	–
Nc1nc2[nH]c(CCCCc3ccc(C(=O)N[C@@H](CCC(=O)O)C(=O)O)cc3)cc2c(=O)[nH]1	–	–	–	–	–	–	–	–	–	–	> 1000	–	–	–	–	–	–
Nc1nc2[nH]c(CCCCCCCC(=O)N[C@@H](CCC(=O)O)C(=O)O)cc2c(=O)[nH]1	> 1000	> 1000	> 1000	> 1000	1.1	Active	> 1000	Active	8.54	> 1000	> 1000	0.87	inactive	Active	5.49	inactive	inactive
Nc1nc2[nH]c(CCCCCCc3ccc(C(=O)N[C@@H](CCC(=O)O)C(=O)O)cc3)cc2c(=O)[nH]1	–	–	–	–	–	–	> 1000	–	–	–	> 1000	–	–	–	–	–	–
Nc1nc2[nH]c(CCCCCCCCC(=O)O)cc2c(=O)[nH]1	> 100	> 1000	> 1000	> 1000	> 1000	Active	> 1000	inactive	> 10000	> 1000	> 1000	> 1000	–	–	–	–	–
Nc1nc2[nH]c(CCCCCCCC(=O)O)cc2c(=O)[nH]1	> 1000	> 1000	> 1000	> 1000	> 1000	–	> 1000	–	> 1000	> 1000	> 1000	> 1000	–	–	–	–	–
Nc1nc2c(c(=O)[nH]1)C[C@@H](CCc1ccc(C(=O)N[C@@H](CCC(=O)O)C(=O)O)cc1)CN2 [LOMETREXOL]	–	–	–	–	–	–	–	–	–	–	> 1000	–	–	–	–	–	–
Nc1nc2[nH]c(CCCCCCCCC(=O)N[C@@H](CCC(=O)O)C(=O)O)cc2c(=O)[nH]1	> 10000	> 1000	> 1000	> 1000	1.48	Active	> 1000	Active	12.3	> 1000	> 1000	3.99	inactive	Active	9.62	inactive	inactive
Nc1nc2[nH]c(CCCCCCC(=O)O)cc2c(=O)[nH]1	> 1000	> 1000	> 1000	> 1000	> 1000	–	> 1000	–	> 1000	> 1000	> 1000	> 1000	–	–	–	–	–
Nc1nc2[nH]c(CCCCCC(=O)O)cc2c(=O)[nH]1	> 1000	> 1000	> 1000	> 1000	> 1000	–	> 1000	–	> 1000	> 1000	> 1000	> 1000	–	–	–	–	–
Nc1nc(=O)c2nc(CNc3ccc(C(=O)N[C@@H](CCC(=O)O)C(=O)O)cc3)cnc2[nH]1	–	–	–	–	–	Active	–	Active	–	–	–	–	–	–	–	–	–
Nc1nc2[nH]c(CCCc3ccc(C(=O)N[C@@H](CCC(=O)O)C(=O)O)cc3)cc2c(=O)[nH]1	–	–	–	–	–	–	–	–	–	–	> 1000	–	–	–	–	–	–
